Reference: ChEMBL document CHEMBL4229559, “Synthesis toward Bivalent Ligands for the Dopamine D2 and Metabotropic Glutamate 5 Receptors” (J Med Chem, 2018)

Key:
[1] = biological target: T1, D(2) dopamine receptor (Homo sapiens, UniProt P14416); assay: Displacement of [3H]-Raclopride from recombinant human dopamine D2 receptor expressed in HEK293T cell membranes after 1 hr by liquid scintillation counting
In short: (§1)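 Membranes (20 µg) from HEK293T cells stably expressing D2R, or D2R with mGluR5. Incubated with 2.0 nM [3H]raclopride and unlabeled ligand (0.1 nM-10 µM) for 1 h at 37 °C in 50 mM Tris-HCl pH 7.4 containing NaCl, KCl, MgCl2, CaCl2 and EDTA. Nonspecific binding defined with 1 µM haloperidol. Counted by scintillation; Ki by Cheng-Prusoff; three independent assays.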

[2] = biological target: T1, D(2) dopamine receptor; assay: Displacement of [3H]-Raclopride from recombinant human dopamine D2 receptor expressed in HEK293T cell membranes co-expressing mGluR5a (unknown origin) after 1 hr by liquid scintillation counting; in short: as §1
[3] = biological target: T2, Metabotropic glutamate receptor 5 (Homo sapiens, UniProt P41594); assay: Antagonist activity at mGluR5 (unknown origin) expressed in HEK293T cells assessed as inhibition of L-Glu-induced MAPK phosphorylation preincubated for 30 mins followed by agonist stimulation for 10 mins by Western blot analysis; format: functional, cell-based
T2 sequence (P41594 whole entry): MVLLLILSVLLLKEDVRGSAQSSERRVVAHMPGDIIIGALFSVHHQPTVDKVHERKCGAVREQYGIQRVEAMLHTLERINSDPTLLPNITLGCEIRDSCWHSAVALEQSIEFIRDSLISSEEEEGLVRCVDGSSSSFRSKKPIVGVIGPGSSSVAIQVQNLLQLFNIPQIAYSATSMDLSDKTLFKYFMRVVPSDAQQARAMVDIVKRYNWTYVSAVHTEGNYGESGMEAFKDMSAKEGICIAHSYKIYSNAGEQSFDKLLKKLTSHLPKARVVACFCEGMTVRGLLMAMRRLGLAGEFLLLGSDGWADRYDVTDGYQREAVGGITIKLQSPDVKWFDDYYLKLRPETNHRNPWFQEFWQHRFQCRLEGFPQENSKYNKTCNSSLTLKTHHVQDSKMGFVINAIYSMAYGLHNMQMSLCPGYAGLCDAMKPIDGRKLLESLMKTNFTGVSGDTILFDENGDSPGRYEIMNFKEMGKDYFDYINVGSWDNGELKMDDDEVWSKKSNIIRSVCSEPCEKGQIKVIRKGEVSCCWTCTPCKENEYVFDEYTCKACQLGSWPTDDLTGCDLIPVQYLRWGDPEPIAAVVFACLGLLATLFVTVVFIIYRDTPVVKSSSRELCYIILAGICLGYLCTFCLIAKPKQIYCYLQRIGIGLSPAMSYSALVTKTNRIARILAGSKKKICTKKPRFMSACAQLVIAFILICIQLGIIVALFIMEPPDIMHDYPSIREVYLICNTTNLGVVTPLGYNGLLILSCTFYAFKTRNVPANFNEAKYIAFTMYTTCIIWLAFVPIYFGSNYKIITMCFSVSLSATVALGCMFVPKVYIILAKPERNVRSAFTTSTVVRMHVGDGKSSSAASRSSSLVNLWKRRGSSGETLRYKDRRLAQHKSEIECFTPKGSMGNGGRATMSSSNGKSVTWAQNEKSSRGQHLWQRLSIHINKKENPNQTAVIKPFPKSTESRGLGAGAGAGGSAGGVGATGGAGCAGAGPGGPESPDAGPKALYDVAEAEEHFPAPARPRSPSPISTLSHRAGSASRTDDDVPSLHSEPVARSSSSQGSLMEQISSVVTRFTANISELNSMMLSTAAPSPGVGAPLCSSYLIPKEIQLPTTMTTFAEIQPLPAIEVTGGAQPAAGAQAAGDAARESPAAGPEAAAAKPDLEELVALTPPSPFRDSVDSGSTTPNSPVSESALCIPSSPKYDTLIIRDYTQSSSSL
In short: (§2)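 Cells stably expressing mGluR5 alone or with D2R, seeded at 400,000 per well, serum-starved overnight at about 70% confluence. Ligand pretreatment at 1 nM-10 µM for 30 min at 37 °C, then 10 µM L-glutamate for 7-10 min. RIPA lysates run on western blot; phospho-p44/42 MAPK signal normalized to total p44/42 MAPK. Mean ± SEM of three independent experiments.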

[4] = biological target: T3, D(2) dopamine receptor/Metabotropic glutamate receptor 5 (Homo sapiens, UniProt P14416+P41594); assay: Agonist activity at human dopamine D2 receptor /mGluR5a (unknown origin) expressed in HEK293T cells assessed as reduction in forskolin-induced cAMP accumulation preincubated for 15 mins followed by forskolin addition by GloSensor-based assay; format: functional, cell-based
T3 sequence (P14416 whole entry): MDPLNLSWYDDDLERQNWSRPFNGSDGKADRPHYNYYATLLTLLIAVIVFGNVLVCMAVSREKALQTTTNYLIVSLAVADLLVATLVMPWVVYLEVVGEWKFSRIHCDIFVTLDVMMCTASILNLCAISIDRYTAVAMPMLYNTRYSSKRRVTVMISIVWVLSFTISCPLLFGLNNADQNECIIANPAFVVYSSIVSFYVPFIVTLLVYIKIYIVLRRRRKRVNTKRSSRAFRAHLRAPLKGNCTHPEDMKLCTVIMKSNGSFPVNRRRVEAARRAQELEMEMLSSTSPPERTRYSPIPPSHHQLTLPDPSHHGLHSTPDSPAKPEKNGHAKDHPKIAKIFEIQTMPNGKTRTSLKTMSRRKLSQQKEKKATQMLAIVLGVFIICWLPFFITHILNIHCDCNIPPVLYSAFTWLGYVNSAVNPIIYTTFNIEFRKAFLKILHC
T3 sequence (P41594 whole entry): as the sequence (P41594 whole entry) above

[5] = biological target: T1, D(2) dopamine receptor; assay: Agonist activity at human dopamine D2 receptor expressed in HEK293T cells assessed as reduction in forskolin-induced cAMP accumulation preincubated for 15 mins followed by forskolin addition by GloSensor-based assay; format: functional, cell-based
[6] = biological target: T3, D(2) dopamine receptor/Metabotropic glutamate receptor 5; assay: Antagonist activity at human dopamine D2 receptor /mGluR5a (unknown origin) expressed in HEK293T cells assessed as inhibition of L-Glu-induced MAPK phosphorylation preincubated for 30 mins followed by agonist stimulation for 10 mins by Western blot analysis; format: cell-based; in short: as §2
[7] = biological target: T2, Metabotropic glutamate receptor 5; assay: Displacement of [3H]MPEP from recombinant mGluR5a (unknown origin) expressed in HEK293T cell membranes co-expressing human dopamine D2 receptor after 1 hr by liquid scintillation counting
In short: (§3)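 Membranes (20 µg) from cells stably expressing mGluR5, with or without D2R. Incubated with 3.0 nM [3H]MPEP and unlabeled ligand (0.1 nM-100 µM) in 50 mM Tris-HCl/2 mM MgCl2, pH 7.4, for 1 h at 25 °C. Nonspecific binding defined with 10 µM MPEP. Filtration and scintillation counting; Ki via Cheng-Prusoff; three independent assays in duplicate.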

[8] = biological target: T2, Metabotropic glutamate receptor 5; assay: Displacement of [3H]MPEP from recombinant mGluR5 (unknown origin) expressed in HEK293T cell membranes after 1 hr by liquid scintillation counting; in short: as §3

T1 sequence (P14416 whole entry): as the sequence (P14416 whole entry) above

| Ki [1] | Ki [2] | IC50 [3] | EC50 ([4]; read-out: EC50) | EC50 ([5]; read-out: EC50) | IC50 [6] | Ki [7] | Ki [8] | EC50 [4] | EC50 [5] | Structure (SMILES) |
| --- | --- | --- | --- | --- | --- | --- | --- | --- | --- | --- |
| 352 nM | 186 nM | 900 nM | – | – | – | – | – | – | – | COc1cc(CN2CCN(c3ccccc3OC)CC2)ccc1OCc1cn(CCOCCOCCOCCOCCOCCNC(=O)COc2cccc(C#Cc3csc(C)n3)c2)nn1 |
| 295 nM | 142 nM | 1600 nM | 20 nM | 7.6 nM | – | – | – | – | – | CCCN(CCc1ccc(NC(=O)CCc2cn(CCCCCCNC(=O)COc3cncc(C#Cc4csc(C)n4)c3)nn2)cc1)C1CCc2c(O)cccc2C1 (stereo unspecified) |
| 147 nM | 94 nM | 240 nM | – | – | – | – | – | – | – | COc1cc(CN2CCN(c3ccccc3OC)CC2)ccc1OCc1cn(CCCCCCCCN(C)CCCCCNC(=O)COc2cccc(C#Cc3csc(C)n3)c2)nn1 |
| 398 nM | 252 nM | 310 nM | – | – | – | – | – | – | – | COc1cc(CN2CCN(c3ccccc3OC)CC2)ccc1OCc1cn(CCCCCCCCCCN(C)CCCCCNC(=O)COc2cccc(C#Cc3csc(C)n3)c2)nn1 |
| 50 nM | 13 nM | 170 nM | 1.5 nM | 3.3 nM | 620 nM | 1100 nM | 2300 nM | – | – | CCCN(CCc1ccc(NC(=O)CCc2cn(CCCCCCCCN(C)CCCCCNC(=O)COc3cncc(C#Cc4csc(C)n4)c3)nn2)cc1)C1CCc2c(O)cccc2C1 (stereo unspecified) |
| 17 nM | 19 nM | – | 6.5 nM | 3 nM | – | – | – | – | – | C#CCCC(=O)Nc1ccc(CCN(CCC)C2CCc3c(O)cccc3C2)cc1 (stereo unspecified) |
| 303 nM | 115 nM | 450 nM | – | – | – | – | – | – | – | COc1cc(CN2CCN(c3ccccc3OC)CC2)ccc1OCc1cn(CCCCCCCCCCN(C)CCCCCNC(=O)COc2cncc(C#Cc3csc(C)n3)c2)nn1 |
| – | – | 2600 nM | – | – | 4500 nM | 5700 nM | 5800 nM | – | – | Cc1nc(C#Cc2cncc(OCC(=O)NCCCCCN(C)CCCCCCCCN=[N+]=[N-])c2)cs1 |
| 79 nM | 171 nM | 320 nM | 32 nM | 5.5 nM | – | – | – | – | – | CCCN(CCc1ccc(NC(=O)CCc2cn(CCCCCCCCCCN(C)CCCCCNC(=O)COc3cncc(C#Cc4csc(C)n4)c3)nn2)cc1)C1CCc2c(O)cccc2C1 (stereo unspecified) |
| 132 nM | 45 nM | 110 nM | – | – | 1800 nM | 1300 nM | 1000 nM | – | – | COc1cc(CN2CCN(c3ccccc3OC)CC2)ccc1OCc1cn(CCCCCCCCN(C)CCCCCNC(=O)COc2cncc(C#Cc3csc(C)n3)c2)nn1 |
| 438 nM | 251 nM | 1200 nM | – | – | – | – | – | – | – | COc1cc(CN2CCN(c3ccccc3OC)CC2)ccc1OCc1cn(CCOCCOCCOCCNC(=O)COc2cccc(C#Cc3csc(C)n3)c2)nn1 |
| 77 nM | 69 nM | – | – | – | – | – | – | Not Active | Not Active | C#CCOc1ccc(CN2CCN(c3ccccc3OC)CC2)cc1OC |
